Assays:
Format in all cases: functional
U-251 [1] = assay: Cytotoxicity against human U251 cells assessed as cell growth at 100 nM after 48 hrs by sulforhodamine B assay; details: U-251, 48 h, read-out: Activity
SK-MEL-2 = assay: Cytotoxicity against human SK-MEL-2 cells assessed as cell growth at 100 nM after 48 hrs by sulforhodamine B assay; details: SK-MEL-2, 48 h, read-out: Activity
A498 [2] = assay: Cytotoxicity against human A498 cells assessed as cell growth at 100 nM after 48 hrs by sulforhodamine B assay; details: A498, 48 h, read-out: Activity
Summary of the method: (§1)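 NCI-60 five-dose screen. Cells were grown in RPMI 1640 with 5% FBS and 2 mM L-glutamine, plated at 5000–40,000 cells/well and preincubated for 24 h. Time-zero plates were TCA-fixed. DMSO-solubilized drug was added at five concentrations (10-fold or ½-log serial dilutions) for 48 h at 37 °C, 5% CO2. Cells were TCA-fixed, stained with 0.4% SRB and read at 515 nm. Percent growth used time-zero, control and test absorbances.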

UO-31 = assay: Cytotoxicity against human UO31 cells assessed as cell growth at 100 nM after 48 hrs by sulforhodamine B assay; details: UO-31, 48 h, read-out: Activity
BT-549 [3] = assay: Cytotoxicity against human BT549 cells assessed as cell growth at 100 nM after 48 hrs by sulforhodamine B assay; details: BT-549, 48 h, read-out: Activity; summary of the method: as §1
CCRF-CEM = assay: Cytotoxicity against human CCRF-CEM cells assessed as cell growth at 1 uM after 48 hrs by sulforhodamine B assay; details: read-out: Activity; summary of the method: as §1
Malme-3M = assay: Cytotoxicity against human MALME-3M cells assessed as cell growth at 10 uM; details: read-out: Activity
Summary of the method: (§2)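 NCI-60 screen: cells grown in RPMI 1640 with 5% FBS and 2 mM L-glutamine, plated at 5000–40,000 cells/well according to doubling time, and preincubated 24 h at 37 °C, 5% CO2. The single 10 µM dose (DMSO stock) was added, then incubated 48 h. Cells were TCA-fixed and stained with 0.4% SRB, read at 515 nm, and growth % calculated against time-zero and control plates.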

A498 [4] = assay: Cytotoxicity against human A498 cells assessed as cell growth at 10 uM; details: read-out: Activity
Summary of the method: (§3)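 Single-dose NCI-60 screen at 10 µM. Cells were grown in RPMI 1640 with 5% FBS and 2 mM L-glutamine, then treated for 48 h at 37 °C. Protein was measured by SRB staining with absorbance at 515 nm. Percentage growth was recorded, and inhibition percentage was calculated as 100 minus growth percentage.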

[5] = Cytotoxicity against human Hs 578T cells assessed as cell growth at 10 uM; details: read-out: Activity; summary of the method: as §3
SF-268 = assay: Cytotoxicity against human SF268 cells assessed as cell growth at 0.01 uM after 48 hrs by sulforhodamine B assay; details: SF-268, 48 h, read-out: Activity
UACC-257 = assay: Cytotoxicity against human UACC257 cells assessed as cell growth at 0.01 uM after 48 hrs by sulforhodamine B assay; details: UACC-257, 48 h, read-out: Activity
RXF 393 = assay: Cytotoxicity against human RXF393 cells assessed as cell growth at 0.01 uM after 48 hrs by sulforhodamine B assay; details: RXF 393, 48 h, read-out: Activity
TK-10 = assay: Cytotoxicity against human TK10 cells assessed as cell growth at 0.01 uM after 48 hrs by sulforhodamine B assay; details: TK-10, 48 h, read-out: Activity
NCI-H322M [6] = assay: Cytotoxicity against human NCI-H322M cells assessed as cell growth at 0.001 uM after 48 hrs by sulforhodamine B assay; details: read-out: Activity
SF-539 = assay: Cytotoxicity against human SF539 cells assessed as cell growth at 0.001 uM after 48 hrs by sulforhodamine B assay; details: SF-539, 48 h, read-out: Activity
U-251 [7] = assay: Cytotoxicity against human U251 cells assessed as cell growth at 0.001 uM after 48 hrs by sulforhodamine B assay; details: U-251, 48 h, read-out: Activity
OVCAR-4 [8] = assay: Cytotoxicity against human OVCAR4 cells assessed as cell growth at 0.001 uM after 48 hrs by sulforhodamine B assay; details: OVCAR-4, 48 h, read-out: Activity
ACHN [9] = assay: Cytotoxicity against human ACHN cells assessed as cell growth at 0.001 uM after 48 hrs by sulforhodamine B assay; details: read-out: Activity; summary of the method: as §1
NCI-H322M [10] = assay: Growth inhibition of human NCI-H322M cells after 48 hrs by sulforhodamine B assay
Summary of the method: (§4)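 NCI 60-cell screen, five-dose mode. Cells grown in RPMI 1640 with 5% FBS and 2 mM L-glutamine and plated at 5000-40,000 cells/well according to doubling time. After 24 h preincubation, a Tz plate was TCA-fixed. Five concentrations (10-fold or 1/2 log dilutions) were applied for 48 h at 37 °C. SRB staining read at 515 nm. IC50 taken from [(Ti-Tz)/(C-Tz)]×100 = 50.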

PC-3 = assay: Growth inhibition of human PC3 cells after 48 hrs by sulforhodamine B assay; details: PC-3, 48 h; summary of the method: as §4
DU-145 = assay: Growth inhibition of human DU145 cells after 48 hrs by sulforhodamine B assay; details: DU-145, 48 h
Summary of the method: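 NCI five-dose SRB assay in RPMI 1640 with 5% FBS and 2 mM L-glutamine. Cells were preincubated 24 h, then exposed 48 h at 37 °C to five concentrations (10-fold or half-log serial dilutions from DMSO stocks). TCA fixation, SRB staining, and absorbance at 515 nm followed. IC50 was taken where [(Ti−Tz)/(C−Tz)]×100 = 50, with Tz as time-zero cell density.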

T47D = assay: Growth inhibition of human T47D cells after 48 hrs by sulforhodamine B assay; summary of the method: as §4
SR = assay: Cytotoxicity against human SR cells assessed as cell growth at 10 uM; details: read-out: Activity; summary of the method: as §2
IGROV-1 = assay: Cytotoxicity against human IGROV1 cells assessed as cell growth at 1 uM after 48 hrs by sulforhodamine B assay; details: IGROV-1, 48 h, read-out: Activity
OVCAR-4 [11] = assay: Cytotoxicity against human OVCAR4 cells assessed as cell growth at 1 uM after 48 hrs by sulforhodamine B assay; details: OVCAR-4, 48 h, read-out: Activity
BT-549 [12] = assay: Cytotoxicity against human BT549 cells assessed as cell growth at 1 uM after 48 hrs by sulforhodamine B assay; details: BT-549, 48 h, read-out: Activity; summary of the method: as §1
EKVX = assay: Cytotoxicity against human EKVX cells assessed as cell growth at 10 uM after 48 hrs by sulforhodamine B assay; details: read-out: Activity
COLO 205 = assay: Cytotoxicity against human COLO205 cells assessed as cell growth at 10 uM after 48 hrs by sulforhodamine B assay; details: COLO 205, 48 h, read-out: Activity
U-251 [13] = assay: Cytotoxicity against human U251 cells assessed as cell growth at 10 uM after 48 hrs by sulforhodamine B assay; details: U-251, 48 h, read-out: Activity
ACHN [14] = assay: Cytotoxicity against human ACHN cells assessed as cell growth at 10 uM after 48 hrs by sulforhodamine B assay; details: read-out: Activity; summary of the method: as §1

Work on `Cc1cc(O)cc(-c2nn(CC#N)cc2-c2ccnc(-c3ccc(Oc4ccccc4)cc3)c2)c1` yielded a growth at 0.1 µM (U-251 [1]) of 88%, a growth at 0.1 µM (SK-MEL-2) of 101% and a growth at 0.1 µM (A498 [2]) of 84%. It also gave a growth at 0.1 µM (UO-31) of 85%, a growth at 0.1 µM (BT-549 [3]) of 84% and a growth at 1 µM (CCRF-CEM) of 6%. The growth at 10 µM (Malme-3M) was 115%, the growth at 10 µM (A498 [4]) was 93.9% and the growth at 10 µM [5] was 75.9%. For the same molecule, the growth at 0.01 µM (SF-268) was 91%, the growth at 0.01 µM (UACC-257) was 80% and the growth at 0.01 µM (RXF 393) was 90%. For the same molecule, the growth at 0.01 µM (TK-10) was 99%, the growth at 0.001 µM (NCI-H322M [6]) was 94% and the growth at 0.001 µM (SF-539) was 88%. For the same molecule, the growth at 0.001 µM (U-251 [7]) was 97%, the growth at 0.001 µM (OVCAR-4 [8]) was 110% and the growth at 0.001 µM (ACHN [9]) was 98%. It also gave a GI50 (NCI-H322M [10]) of 5.68 µM, a TGI (NCI-H322M [10]) of 19.2 µM and a CC50 (NCI-H322M [10]; read-out: LC50 (the source's name)) of 48.6 µM. The GI50 (PC-3) was 2.15 µM, the LC50 (concentration giving 50% net cell kill) (PC-3) was 62 µM and the TGI (PC-3) was 7.37 µM. For the same molecule, the GI50 (DU-145) was 2.28 µM, the LC50 (DU-145) was 26.1 µM and the TGI (DU-145) was 7.18 µM. The GI50 (T47D) was 2.04 µM, the LC50 (T47D) was 39.1 µM and the TGI (T47D) was 5.81 µM. For the same molecule, the growth at 10 µM (SR) was 32.4%, the growth at 1 µM (IGROV-1) was -64% and the growth at 1 µM (OVCAR-4 [11]) was 21%. It also gave a growth at 1 µM (BT-549 [12]) of 4%, a growth at 10 µM (EKVX) of -41% and a growth at 10 µM (COLO 205) of -96%. It also gave a growth at 10 µM (U-251 [13]) of -98% and a growth at 10 µM (ACHN [14]) of -91%.
